Results from different studies.
Each line is one published result; the experiments were not run side by side.
Fibroblast growth factor 14: Fibroblast growth factor 14 (Homo sapiens, UniProt Q92915)
RIOK2: Serine/threonine-protein kinase RIO2 (RIOK2, Homo sapiens, UniProt Q9BVS4)

C[C@]1(O)CCCN(c2nc(Nc3ccc(S(=O)(=O)N[C@H]4CC[C@H](CN5CCN(c6ccc(C7CCC(=O)NC7=O)cc6F)CC5)CC4)cc3Cl)ncc2C(F)(F)F)C1 (stereo partly drawn) — remaining binding (Leucine-rich repeat serine/threonine-protein kinase 2 (LRRK2, Homo sapiens, UniProt Q5S007, G2019S); binding, competition with immobilised ligand; 1 µM): 12%
COc1ccc2oc(-c3ccc4nc(N)oc4c3)c/c(=N\c3ccccc3NC(=O)CCN)c2c1 — remaining binding (Phosphatidylinositol 4-phosphate 3-kinase C2 domain-containing subunit alpha (PIK3C2A, Homo sapiens, UniProt O00443); binding; 1 µM): 101%
NC/C(=C\F)COc1cccc(Cn2c(=S)[nH]c(=O)c3[nH]cnc32)c1 — inhibition (5-hydroxytryptamine receptor 1A (HTR1A, Homo sapiens, UniProt P08908); ligand displacement, radioligand; 10 µM): < 50%
CCCCC(=O)Nc1ccc(-c2ccc3ncn(CCC)c(=O)c3c2)cn1 — remaining binding (Mitogen-activated protein kinase kinase kinase 13 (MAP3K13, Homo sapiens, UniProt O43283); binding, competition with immobilised ligand; 0.5 µM): 94%
C1=C/COCc2cc(ccc2OCCN2CCCC2)Nc2nccc(n2)-c2cccc(c2)COC/1 — remaining binding (Death-associated protein kinase 3 (DAPK3, Homo sapiens, UniProt O43293); binding; 0.1 µM): 53%
CC(=O)ON=C1C=CC(=C(C#N)c2ccccc2)C=C1 — activity vs control (Casein kinase I isoform epsilon (CSNK1E, Homo sapiens, UniProt P49674); enzyme activity, inhibitor, ADP detection; 2 µM): 77%
Cc1cccc(NC(=O)Cn2cc(CO)c3ccccc32)c1 — koff (Fibroblast growth factor 14; binding, SPR): 0.013 s⁻¹
N#Cc1ccc(NC(=O)Nc2ccccc2)cc1 — remaining binding (RIOK2; cell-free assay, competition with immobilised ligand; 25 µM): 68%
CC(=O)Nc1ccc(Oc2ccc3c(c2)C(=O)N(c2cc(C)ccc2C)C3=O)cc1 — kon (Fibroblast growth factor 14; binding, SPR): 69300 M⁻¹ s⁻¹
C#Cc1cnc(Nc2ccnc(CO)c2)nc1Nc1ccccc1S(C)(=O)=NC#N (stereo not drawn) — remaining signal (RIOK2; cell-free assay; 1 µM): 100%
CC(=O)Nc1ccc(S(=O)(=O)N2CCN(CC(O)COc3ccc4ccccc4c3)CC2)cc1 (stereo not drawn) — kon (Fibroblast growth factor 14; binding, SPR): 4290 M⁻¹ s⁻¹
CCN1/C(=C/C(C)=O)Sc2ccc(F)cc21 — inhibition (Nociceptin receptor (OPRL1, Homo sapiens, UniProt P41146); ligand displacement, radioligand; 10 µM): 0.04%
